The EternaBench riboswitch data

Tested on: MS2 coat protein
Assay: apparent Kd, MS2 coat protein; higher = weaker binding; RNA-MaP array; tryptophan 2.4 mM where present
In short: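 The apparent Kd is the median of filtered binding-curve fits, one per cluster, to green signal normalised to red-channel RNA signal and control-cluster median Fmax. The clusters were on Illumina sequencing chips, and stalled E. coli RNA polymerase had transcribed the designs on them. Titration used SNAP-549-labelled MS2 coat protein from 0.7 or 1.5 nM, doubling to 3 µM, without and then with constant ligand, in 100 mM Tris-HCl pH 7.5, 80 mM KCl, 4 mM MgCl2, BSA, DTT, yeast tRNA and Tween-20.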

[1] = designed as: ON switch for tryptophan, no ligand
[2] = ligand present: tryptophan, designed as: ON switch for tryptophan
[3] = designed as: OFF switch for tryptophan, no ligand
[4] = ligand present: tryptophan, designed as: OFF switch for tryptophan

Row | Sequence | apparent Kd [1] | apparent Kd [2] | apparent Kd [3] | apparent Kd [4]
1 | ACAUUAGCCACGGCCGCCACUGCUUUAUGAUUAUAAGGAUUAAUGAACAUGAGGAUCACCCAUGUCAGGACCGGGUGCCUACCAU | 29.8 nM | 29.7 nM |  | 
2 | CGAGUGCUGUCGGCCGCCACUGCACAUGAGGAUCACCCAUGUAAAAGCUGGCUGUGACUGGUGUUCAGGACCGGGACAGGGUCUU |  |  | 10.7 nM | 25.4 nM
3 | AGAGCAUUGACGGCCGCCACUCAUGUCACAUGAGGAUCACCCAUGUGAUGGGUGAUAGCCCGGUUGAGGACCGGGUCAAUGCUCA | 18.8 nM | 19.4 nM |  | 
4 | AACGUCUUGUCGGCCGCCACUGUAUGGUGCGUGACAUGAAACAUGAGGAUCACCCAUGUAGCAUGCAGGACCGGGACAGUGCCAA |  |  | 9.84 nM | 17.8 nM
5 | AAUGUAUGGCACAUGAGGAUCACCCAUGUGCGAGGACCGGUACGGCCGCCACUCGGUCCUGGGAUCUUAAUACUAUACAUUAAUG |  |  | 10.9 nM | 28.2 nM
6 | AAGACAUGAGGAUCACCCAUGUCGUCUACACGAGGACCGGUACGGCCGCCACUCGUUUGCCAAUGAGCGCAUGCGGCCUGGGUAU |  |  | 13.3 nM | 24.1 nM
7 | UAUCGUCAGACGGCCGCCACUAGAACAUGAGGAUCACCCAUGUAGGUCCUAGAUUCCUCAAUAACUAGGACCGGGUCUGACGAAU |  |  | 140 nM | 97.3 nM
8 | AUUCAUGGAAACAUGACAUAGGGAUCUAGCCGAGGACCGGUACGGCCGCCACUCGCUUGGAGGCACAUGAGGAUCACCCAUGUUA | 145 nM | 48.7 nM |  | 
9 | AUAUAUACAUGAGGAUCACCCAUGUUAUUUCGAGGACCGGUACGGCCGCCACUCGAUAGAGUAGAAGUAACAUUUGUUAGAUGUA | 19.7 nM | 13.9 nM |  | 
10 | GCCGCGGCCGGAAUAAACAUGGGUAAAUAACGAGGACCGGUACGGCCGCCACUCGAGAUAAAUAACAUGAGGAUCACCCAUGUAC |  |  | 163 nM | 80.3 nM
11 | AGCCACUCGAGUGAUCCUCACGAGUGGCUACGAGGACCGGUACGGCCGCCACUCGAAUUAACAUGAGGAUCACCCAUGUAAUCAC | 65.5 nM | 50.2 nM |  | 
12 | AGCCACUCGAGUGAUCCUCACGAGUGGCAACGAGGACCGGUACGGCCGCCACUCGAAUAAACAUGAGGAUCACCCAUGUAAUAAU | 70.5 nM | 49.1 nM |  | 
13 | UUCACAUGGUAUGAAUAUACAUAUAAGAAACGAGGACCGGUACGGCCGCCACUCGUGCCGGAAACAUGAGGAUCACCCAUGUGUU |  |  | 63.5 nM | 58.5 nM
14 | CAAAGUUCGUCUCUGGUCCUCUAAUCGGCUCGAGGACCGGUACGGCCGCCACUCGCCCGACAUGAGGAUCACCCAUGUCUGUAAA |  |  | 13.2 nM | 10.9 nM
15 | GGUUACUCUACGGCCGCCACUGUAAAGUAAAGAUUACUGUACAUGACAUGAGGAUCACCCAUGUACAGGACCGGGUAGUGUAACC | 23.1 nM | 21.5 nM |  | 
16 | CUAAAUAUAACGGCCGCCACUUACUCAUGAGGUAACAACAUGAGGAUCACCCAUGUUUGAGGAUCAAGGACCGGGUUAUAUUUAG | 25.6 nM | 19 nM |  | 
17 | AUAAAUAAUAAAUAAAAUAAAGUGGGUGAACGAGGACCGGUACGGCCGCCACUCGGACAUGAGGAUCACCCAUGUCCAUGUGAAA |  |  | 17.2 nM | 51.2 nM
18 | UUGCCCAGUACGGCCGCCACUGUGUGCAGGGAGCCCAGGUCCACAUGAGGAUCACCCAUGUACAACAGGACCGGGUACUUGCAAU |  |  | 9.36 nM | 10.6 nM
19 | AGUACAUGAGGAUCACCCAUGUAUCGGUACCGAGGACCGGUACGGCCGCCACUCGCAGGACAUGAGGAUCACCCAUGUGCCGCCG | 18.9 nM | 23.8 nM |  | 
